These results are taken from ChEMBL document CHEMBL1141077, “Synthesis and structure-activity relationship of a novel series of aminoalkylindoles with potential for imaging the neuronal cannabinoid receptor by positron emission tomography” (J Med Chem, 2005).

For orientation: Ki means the dissociation constant of the complex between target and ligand, obtained from inhibition or displacement.

The assay has as its target Cannabinoid receptor 1 (Rattus norvegicus, UniProt P20272). In words: In vitro binding affinity against rat cannabinoid receptor 1 using 0.5 nM [3H]CP-55940. In a few lines: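 Competition binding on membranes from frozen Sprague-Dawley rat cerebellum (0.6 mg tissue per tube) in pH 7.4 buffer: 50 mM Tris-HCl, 3 mM MgCl2, 1 mM EDTA, 0.5% fat-free BSA. Incubated 1 h at 30 °C with serial ligand dilutions. Nonspecific binding determined with excess unlabelled CP-55940. GF/C filtration, scintillation counting, quadruplicate. Ki from IC50 via Cheng-Prusoff, Kd 0.5 nM.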

Each structure is given as a SMILES string.

Sequence of Cannabinoid receptor 1 (P20272 whole entry): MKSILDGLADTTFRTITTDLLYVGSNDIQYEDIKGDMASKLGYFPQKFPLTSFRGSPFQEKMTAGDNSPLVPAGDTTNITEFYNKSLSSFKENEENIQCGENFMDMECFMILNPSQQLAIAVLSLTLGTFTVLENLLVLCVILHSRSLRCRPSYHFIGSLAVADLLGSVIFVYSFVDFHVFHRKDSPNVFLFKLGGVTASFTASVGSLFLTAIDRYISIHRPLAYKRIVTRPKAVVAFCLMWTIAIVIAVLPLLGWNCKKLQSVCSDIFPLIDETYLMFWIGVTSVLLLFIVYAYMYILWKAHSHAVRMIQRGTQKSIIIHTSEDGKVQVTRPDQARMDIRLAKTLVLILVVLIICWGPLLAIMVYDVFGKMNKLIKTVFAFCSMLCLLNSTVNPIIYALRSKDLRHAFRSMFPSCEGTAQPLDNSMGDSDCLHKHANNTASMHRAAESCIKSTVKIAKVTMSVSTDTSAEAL

As to `CN1CCCCC1Cn1cc(C(=O)c2cccc3ccccc23)c2ccccc21` (stereo not given), the Ki came to 0.9 nM.

`CN1CCCCC1Cn1cc(C(=O)c2ccc([N+](=O)[O-])c3ccccc23)c2ccccc21` (stereo not given): the affinity, expressed as Ki, was 12.4 nM.

Consider `CN1CCCCC1Cn1nc(C(=O)c2cccc3ccccc23)c2ccccc21` (stereo not given), for which affinity was put at a Ki of 1.4 nM.

On to `CN1CCCCC1Cn1cc(C(=O)c2ccc(O)c3ccccc23)c2ccccc21` (stereo not given), for which the Ki was found to be 2.2 nM.

`CN1CCCCC1Cn1cc(C(=O)Nc2cccc3ccccc23)c2ccccc21` (stereo not given) showed a Ki of 100 nM.

Compound `COc1ccc(C(=O)c2cn(CC3CCCCN3C)c3ccccc23)c2ccccc12` (stereo not given) came in with a Ki of 2.3 nM.

The compound `Cc1ccc2ccccc2c1C(=O)c1cn(CC2CCCCN2C)c2ccccc12` (stereo not given) displayed a Ki of 7.8 nM.

As for `CN1CCCCC1Cn1cc(C(=O)N2CCCC3CCCCC32)c2ccccc21` (stereo not given), affinity was put at a Ki of 12 nM.

On to `CN1CCCCC1Cn1cc(C(=O)c2ccccc2I)c2ccccc21` (stereo not given), for which the Ki worked out at 1.2 nM.

Compound `CN1CCCCC1Cn1cc(C(=O)c2cccc3cc(O)ccc23)c2ccccc21` (stereo not given) displayed a Ki of 4 nM.

`CN1CCCCC1Cn1cc(C(=O)c2ccc(Br)c3ccccc23)c2ccccc21` (stereo not given) yielded a Ki of 1.7 nM.

Turning to `CN1CCCCC1Cn1cc(C(=O)c2ccc(CCO)c3ccccc23)c2ccccc21` (stereo not given), the Ki came out at 1.3 nM.

Consider `CN1CCCCC1Cn1cc(C(=O)c2ccc(C#N)c3ccccc23)c2ccccc21` (stereo not given), for which the affinity corresponds to a Ki of 1.1 nM.

Consider `CN1CCCCC1Cn1cc(C(=O)c2ccc(F)c3ccccc23)c2ccccc21` (stereo not given), for which the Ki turned out to be 0.7 nM.

`Cc1ccc(C(=O)c2cn(CC3CCCCN3C)c3ccccc23)c2ccccc12` (stereo not given) showed an inhibition constant Ki of 1.1 nM.
